Test results: ChEMBL document CHEMBL5143722, “Antimicrobial Peptides against Multidrug-Resistant Pseudomonas aeruginosa Biofilm from Cystic Fibrosis Patients” (J Med Chem, 2022)
The source made the active and inactive calls. No cut-off for these calls is given here.

Key:
[1] = system: Pseudomonas aeruginosa; experiment: Induction of biofilm degradation of Pseudomonas aeruginosa clinical isolate 46 at sub MIC concentration incubated for 1 hr by crystal violet staining analysis; type: functional
How it was run: (§1)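 Bacteria at 1 × 10^6 CFU/mL in BM2 grown static at 37 °C for 24 h to form biofilm. Wells rinsed of unattached cells, then exposed for 1 h to serial peptide dilutions (1.56–50 μM). Washed, stained with 0.1% crystal violet, A590 read. Biomass given as % of untreated biofilm; no-bacteria wells as blanks. At least three biological repeats.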

[2] = system: Pseudomonas aeruginosa; experiment: Induction of biofilm degradation of Pseudomonas aeruginosa clinical isolate 52 at sub MIC concentration incubated for 1 hr by crystal violet staining analysis; type: functional; how it was run: as §1
[3] = system: Pseudomonas aeruginosa; experiment: Induction of biofilm degradation of Pseudomonas aeruginosa clinical isolate 59 at sub MIC concentration incubated for 1 hr by crystal violet staining analysis; type: functional; how it was run: as §1
[4] = system: Pseudomonas aeruginosa; experiment: Induction of biofilm degradation of Pseudomonas aeruginosa clinical isolate 71 at sub MIC concentration incubated for 1 hr by crystal violet staining analysis; type: functional; how it was run: as §1
[5] = system: Pseudomonas aeruginosa; experiment: Induction of biofilm degradation of Pseudomonas aeruginosa clinical isolate 72 at sub MIC concentration incubated for 1 hr by crystal violet staining analysis; type: functional; how it was run: as §1
[6] = system: Pseudomonas aeruginosa; experiment: Induction of biofilm degradation of Pseudomonas aeruginosa clinical isolate 99 at sub MIC concentration incubated for 1 hr by crystal violet staining analysis; type: functional; how it was run: as §1
[7] = system: Pseudomonas aeruginosa; experiment: Antibiofilm activity against Pseudomonas aeruginosa clinical isolate 46 assessed as inhibition of biofilm formation at 1.56 uM incubated for 24 hrs by crystal violet staining based microtiter plate method; type: functional, organism-based
How it was run: (§2)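 Washed overnight cultures in BM2 medium at 1 × 10^6 CFU/mL with 2-fold serial peptide dilutions in a U-bottom 96-well plate. Incubated 24 h at 37 °C without agitation. Unattached cells washed off, then 0.1% crystal violet stain read at 590 nm. No-bacteria blanks. Biomass expressed as % of untreated biofilm. At least three biological repeats.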

[8] = system: Pseudomonas aeruginosa; experiment: Antibiofilm activity against Pseudomonas aeruginosa clinical isolate 99 assessed as inhibition of biofilm formation at 1.56 uM incubated for 24 hrs by crystal violet staining based microtiter plate method; type: functional, organism-based; how it was run: as §2
[9] = system: Pseudomonas aeruginosa; experiment: Antibiofilm activity against Pseudomonas aeruginosa clinical isolate 251 assessed as inhibition of biofilm formation at 1.56 uM incubated for 24 hrs by crystal violet staining based microtiter plate method; type: functional, organism-based; how it was run: as §2
[10] = system: Pseudomonas aeruginosa; experiment: Antibiofilm activity against Pseudomonas aeruginosa clinical isolate 82 in artificial sputum medium at 50 uM incubated for 24 hrs by resazurin staining based microtiter plate method; type: functional, organism-based
How it was run: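 Washed overnight culture set to OD ~0.05 in BM2, diluted 1:100 into artificial sputum medium (pH 6.9) in 24-well plates. Grown 3 days aerobically at 37 °C with agitation. Peptides (12.5–100 μM) added for 24 h with agitation. Biofilm disrupted by cellulase for 1 h at 37 °C. Resazurin 0.02% for 1–2 h, fluorescence ex 530/em 590 nm; viability as % of untreated wells.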

[11] = system: Pseudomonas aeruginosa; experiment: Induction of biofilm degradation of Pseudomonas aeruginosa clinical isolate 24 derived from cystic fibrosis patient sputum at 1.56 to 50 uM by crystal violet based staining analysis; type: functional; settings: dose 1.56-50 µM
How it was run: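 Biofilm grown from 1 × 10^6 CFU/mL in pooled CF patient sputum diluted 10-fold with BM2, static, 37 °C, 24 h. Unattached cells rinsed off, then serial peptide dilutions (1.56–50 μM) applied for 1 h. Washed and stained with 0.1% crystal violet, read at 590 nm. Reported as % of untreated biomass, with no-bacteria blanks.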

[12] = Drug degradation in cystic fibrosis patient derived sputum assessed as remaining activity at 100 uM measured after 30 mins by RP-HPLC analysis; type: ADME, tissue-based; settings: human, read-out: Drug degradation
How it was run: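 Pooled CF patient sputum diluted 10-fold in Ca/Mg-free DPBS, centrifuged at 1000 rpm for 10 min. Peptide added to the supernatant at 100 μM final and held at 37 °C. Stopped with 10% HCl. Residual peptide measured by RP-HPLC on C18 with a 20–60% ACN gradient (0.1% TFA) over 50 min, as % of the unincubated mixture.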

**Q.** Which Activity [1] does the source give for `CC(C)C[C@H](NC(=O)[C@H](CC(C)C)NC(=O)[C@H](CC(C)C)NC(=O)[C@H](CC(C)C)NC(=O)[C@H](CC(C)C)NC(=O)[C@H](CC(C)C)NC(=O)[C@H](CC(C)C)NC(=O)[C@H](CC(C)C)NC(=O)[C@H](CC(C)C)NC(=O)[C@H](CCCCN)NC(=O)[C@H](CCCCN)NC(=O)[C@@H](N)CCCCN)C(=O)N[C@@H](CCCCN)C(=O)N[C@@H](CCCCN)C(=O)N[C@@H](CCCCN)C(N)=O` here?
**A.** Active

**Q.** What about the Activity [2] of the same compound?
**A.** Active

**Q.** What about the Activity [3] of the same compound?
**A.** Active

**Q.** And the Activity [4]?
**A.** Active

**Q.** What about the Activity [5] of the same compound?
**A.** Active

**Q.** What about the Activity [6] of the same compound?
**A.** Active

**Q.** For `CC(C)C[C@H](NC(=O)[C@H](CC(C)C)NC(=O)[C@H](CCCCN)NC(=O)[C@H](CC(C)C)NC(=O)[C@H](CC(C)C)NC(=O)[C@H](CCCCN)NC(=O)[C@H](CCCCN)NC(=O)[C@H](CC(C)C)NC(=O)[C@H](CC(C)C)NC(=O)[C@H](CCCCN)NC(=O)[C@H](CCCCN)NC(=O)[C@H](CC(C)C)NC(=O)[C@H](CC(C)C)NC(=O)[C@H](CCCCN)NC(=O)[C@@H](N)CC(C)C)C(N)=O`, which inhibition [7] is on record?
**A.** Active

**Q.** What about the inhibition [8] of the same compound?
**A.** Active

**Q.** What about the inhibition [9] of the same compound?
**A.** Active

**Q.** What about the Activity [10] of the same compound?
**A.** Active

**Q.** And the Activity [11]?
**A.** Active

**Q.** With `CC[C@H](C)[C@H](NC(=O)[C@H](CCCCN)NC(=O)[C@H](CCC(=O)O)NC(=O)[C@H](CCCCN)NC(=O)[C@H](CO)NC(=O)[C@H](CCCCN)NC(=O)[C@H](CCCNC(=N)N)NC(=O)[C@H](Cc1ccccc1)NC(=O)[C@H](Cc1ccccc1)NC(=O)[C@H](CC(=O)O)NC(=O)CNC(=O)[C@H](CC(C)C)NC(=O)[C@@H](N)CC(C)C)C(=O)NCC(=O)N[C@@H](CCCCN)C(=O)N[C@@H](CCC(=O)O)C(=O)N[C@@H](Cc1ccccc1)C(=O)N[C@@H](CCCCN)C(=O)N[C@@H](CCCNC(=N)N)C(=O)N[C@H](C(=O)N[C@H](C(=O)N[C@@H](CCC(N)=O)C(=O)N[C@@H](CCCNC(=N)N)C(=O)N[C@H](C(=O)N[C@@H](CCCCN)C(=O)N[C@@H](CC(=O)O)C(=O)N[C@@H](Cc1ccccc1)C(=O)N[C@@H](CC(C)C)C(=O)N[C@@H](CCCNC(=N)N)C(=O)N[C@@H](CC(N)=O)C(=O)N[C@@H](CC(C)C)C(=O)N[C@H](C(=O)N1CCC[C@H]1C(=O)N[C@@H](CCCNC(=N)N)C(=O)N[C@H](C(=O)N[C@@H](CCC(=O)O)C(=O)N[C@@H](CO)C(N)=O)[C@@H](C)O)C(C)C)[C@@H](C)CC)C(C)C)[C@@H](C)CC` as the compound, how does the metabolised at 0.5 h, 100 µM [12] read?
**A.** 100%
